From ChEMBL document CHEMBL2311493, “Focused pseudostatic hydrazone libraries screened by mass spectrometry binding assay: optimizing affinities toward γ-aminobutyric acid transporter 1” (J Med Chem, 2013)
pIC50, pKi: −log10 of the molar value.

How the values were obtained:
[1] = biological target: Sodium- and chloride-dependent GABA transporter 1 (Mus musculus) (UniProt P31648); assay: Binding affinity to mouse GAT1 expressed in HEK293 cells membranes assessed as remaining [2H10]NO711 binding level at 10 uM using LC-ESI-MS/MS analysis by [2H10]NO711 binding inhibition assay; assay type: cell membranes
Outline: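 Membranes from HEK293 cells stably expressing mGAT1, ~0.1 mg/mL protein, in pH 7.1 phosphate buffer with 1 M NaCl and 1% DMSO final. A single aldehyde (10 μM) and hydrazine 10 (100 μM) were incubated 4 h at 37 °C with the target to form the hydrazone. NO711 marker (20 nM) was then added for 40 min. Bound marker was recovered by filtration, 1 M NaCl washes and MeOH elution, then quantified by LC-ESI-MS/MS against [²H₁₀]NO711 internal standard. Result is % remaining specific binding, n = 4.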

[2] = biological target: T1, Sodium- and chloride-dependent GABA transporter 1 (Mus musculus, UniProt P31648); assay: Inhibition of [3H]GABA uptake at mouse GAT1 expressed in HEK293 cells after 25 mins by scintillation counting analysis; assay type: cell-based; conditions: for IC50: read-out: pIC50 (converted); for pIC50: read-out: IC50
[3] = biological target: T1, Sodium- and chloride-dependent GABA transporter 1; assay: Binding affinity to mouse GAT1 expressed in HEK293 cells membranes using LC-ESI-MS/MS analysis by [2H10]NO711 binding inhibition assay; assay type: cell membranes
Outline: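 Full competition with NO711 marker (20 nM) on mGAT1 HEK293 membranes in pH 7.1 phosphate buffer containing 1 M NaCl. Eight competitor concentrations, triplicate points. Bound marker was quantified by LC-ESI-MS/MS. Specific binding is total minus nonspecific. IC50 came from a one-site nonlinear fit and was converted to Ki by Cheng–Prusoff. pKi is mean ± SEM of at least three experiments.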

Row | Compound | Activity [1] [%] | IC50 [2] [nM] | pKi [3] | also measured
1 | O=C(O)C1CCCN(CCN/N=C/c2ccccc2-c2ccc(Cl)cc2Cl)C1 (stereo not given) | < 5 | 61.2 | 8.09 | 
2 | O=C(O)C1CCCN(CCN/N=C/c2ccccc2-c2ccc(Cl)cc2)C1 (stereo not given) | < 5 | 973 | 6.76 | 
3 | O=C(O)[C@@H]1CCCN(CCOCCC(c2ccccc2)c2ccccc2)C1 |  |  |  | pIC50 [2]: 7.26
4 | O=Cc1ccccc1-c1cccc(F)c1F | 81 |  |  | 
5 | O=C(O)C1CCCN(CCN/N=C/c2ccccc2-c2ccccc2F)C1 (stereo not given) | < 5 | 528 | 6.91 | 
6 | O=Cc1ccccc1-c1ccc(F)cc1Cl | 81 |  |  | 
7 | O=Cc1ccccc1-c1cccc(-c2ccccc2)c1 | 81 |  |  | 
8 | COc1cccc(F)c1-c1ccccc1C=O | 88 |  |  | 
9 | O=Cc1ccccc1-c1cc(F)ccc1F | 81 |  |  | 
10 | Cc1ccsc1C(=CCCN1CCC[C@@H](C(=O)O)C1)c1sccc1C [TIAGABINE] |  |  |  | pIC50 [2]: 7.15
11 | Cc1ccc(-c2ccccc2C=O)c(C)c1 | 81 |  |  | 
12 | Cc1cccc(-c2ccccc2C=O)c1 | 91 |  |  | 
13 | O=C(O)C1CCCN(CCN/N=C/c2ccccc2-c2cccc(-c3ccccc3)c2)C1 (stereo not given) | > 10 |  |  | 
14 | O=Cc1ccccc1-c1cccc(F)c1 | 82 |  |  | 
15 | O=C(O)C1CCCN(CCC/C=C/c2ccccc2-c2ccccc2Cl)C1 (stereo not given) |  | 3560 | 6.08 | 
16 | Cc1ccccc1-c1ccccc1C=O | 81 |  |  | 
17 | O=Cc1ccccc1-c1ccc(F)c(F)c1 | 82 |  |  | 
18 | O=Cc1ccccc1-c1c(F)cccc1F | 35 |  |  | 
19 | O=C(O)C1CCCN(CCN/N=C/c2ccccc2-c2ccc(-c3ccccc3)cc2)C1 (stereo not given) | > 10 |  |  | 
20 | O=Cc1cccc(-c2ccccc2)c1 | 88 |  |  | 
21 | COc1cccc(F)c1-c1ccccc1/C=N/NCCN1CCCC(C(=O)O)C1 (stereo not given) | < 5 | 2250 | 6.35 | 
22 | COc1ccc(F)cc1-c1ccccc1/C=N/NCCN1CCCC(C(=O)O)C1 (stereo not given) | > 10 |  |  | 
23 | O=C(O)C1CCCN(CCC=C(c2ccccc2)c2ccccc2)C1 (stereo not given) |  |  |  | pIC50 [2]: 6.89
24 | O=C(O)C1CCCN(CCN/N=C/c2cc(F)ccc2-c2ccccc2)C1 (stereo not given) | 13 |  |  | 
25 | O=Cc1ccccc1-c1ccccc1-c1ccccc1 | 81 |  |  | 

Row | Compound | Activity [1] [%] | IC50 [2] [nM] | pKi [3] | also measured
26 | O=C(O)C1CCCN(CCN/N=C/c2ccccc2-c2ccccc2Cl)C1 (stereo not given) | < 5 | 479 | 7.18 | 
27 | O=C(O)C1CCCN(CCN/N=C/c2ccccc2-c2ccc(F)cc2Cl)C1 (stereo not given) | < 5 | 292 | 7.83 | 
28 | O=C(O)[C@@H]1CCCN(CCOCCc2ccccc2-c2ccccc2)C1 |  |  |  | pIC50 [2]: 6.95
29 | O=C(O)C1CCCN(CCN/N=C/c2ccccc2-c2cccc(F)c2)C1 (stereo not given) | 16 |  |  | 
30 | O=Cc1ccccc1-c1cccc(Cl)c1 | 79 |  |  | 
31 | O=Cc1ccccc1-c1ccc(F)cc1F | 81 |  |  | 
32 | O=C(O)C1=CCCNC1 [GUVACINE] |  |  |  | pIC50 [2]: 4.85
33 | O=C(O)C1CCCN(CCC/C=C/c2ccccc2-c2ccc(Cl)cc2Cl)C1 (stereo not given) |  | 769 | 6.93 | 
34 | O=C(O)C1CCCN(CCN/N=C/c2ccccc2-c2ccc(F)cc2)C1 (stereo not given) | < 5 | 1790 | 6.55 | 
35 | O=C(O)[C@@H]1CCCN(CCO/N=C(\Cc2ccccc2F)c2ccccc2F)C1 |  |  |  | pIC50 [2]: 7.10
36 | O=C(O)C1CCCN(CCN/N=C/c2ccccc2-c2cc(F)ccc2F)C1 (stereo not given) | > 10 |  |  | 
37 | COc1cccc(-c2ccccc2C=O)c1 | 91 |  |  | 
38 | O=Cc1ccccc1-c1ccc(Cl)cc1 | 79 |  |  | 
39 | O=Cc1ccccc1-c1ccccc1Cl | 79 |  |  | 
40 | O=C(O)C1CCCN(CCN/N=C/c2cccc(-c3ccccc3)c2)C1 (stereo not given) | > 10 |  |  | 
41 | O=Cc1c(F)cccc1-c1ccccc1 | 85 |  |  | 
42 | O=C(O)C1CCCN(CCN/N=C/c2ccccc2-c2ccccc2)C1 (stereo not given) | < 5 | 4920 | 6.19 | 
43 | O=C(O)C1=CCCN(CCON=C(c2ccccc2)c2ccccc2)C1 | < 5 |  |  | pIC50 [2]: 7.40; pIC50 [3]: ≥ 6.28
44 | O=Cc1ccccc1-c1ccc(C(F)(F)F)cc1C(F)(F)F | 81 |  |  | 
45 | O=Cc1ccccc1-c1ccc(Cl)cc1Cl | 85 |  |  | 
46 | COc1ccc(F)cc1-c1ccccc1C=O | 88 |  |  | 
47 | O=C(O)C1CCCN(CCN/N=C/c2ccccc2-c2ccc(Cl)cc2F)C1 (stereo not given) | < 5 | 126 | 7.61 | 
48 | Cc1ccc(-c2ccccc2/C=N/NCCN2CCCC(C(=O)O)C2)cc1 (stereo not given) | 10 | 3400 | 6.33 | 
49 | O=C(O)C1CCCN(CCN/N=C/c2ccccc2-c2ccccc2-c2ccccc2)C1 (stereo not given) | > 10 |  |  | 

Second part, led by results:

Row | Activity [1] [%] | IC50 [2] [nM] | pKi [3] | Compound | also measured
50 | 85 |  |  | O=Cc1cc(F)ccc1-c1ccccc1 | 
51 | 35 |  |  | O=Cc1cc(F)ccc1-c1ccccc1Cl | 
52 | > 10 |  |  | COc1cccc(-c2ccccc2/C=N/NCCN2CCCC(C(=O)O)C2)c1 (stereo not given) | 
53 | 8.2 | 2870 | 6.23 | O=C(O)C1CCCN(CCN/N=C/c2ccccc2-c2cccs2)C1 (stereo not given) | 
54 | 81 |  |  | O=Cc1cc(F)ccc1-c1ccc(Cl)cc1 | 
55 | < 5 | 1230 | 6.98 | O=C(O)C1CCCN(CCN/N=C/c2cc(F)ccc2-c2ccccc2Cl)C1 (stereo not given) | 
56 | < 5 | 3320 | 6.20 | O=C(O)C1CCCN(CCN/N=C/c2ccccc2-c2ccc(F)c(F)c2)C1 (stereo not given) | 
57 | > 10 |  |  | O=C(O)C1CCCN(CCN/N=C/c2ccccc2-c2cc(F)cc(F)c2)C1 (stereo not given) | 
58 | < 5 | 836 | 7.13 | Cc1ccc(-c2ccccc2/C=N/NCCN2CCCC(C(=O)O)C2)c(C)c1 (stereo not given) | 
59 | < 5 | 1560 | 6.67 | Cc1ccccc1-c1ccccc1/C=N/NCCN1CCCC(C(=O)O)C1 (stereo not given) | 
60 |  | 3990 | 6.50 | O=C(O)C1CCCN(CCC/C=C/c2ccccc2-c2ccc(F)cc2Cl)C1 (stereo not given) | 
61 | 81 |  |  | O=Cc1ccccc1-c1cc(F)cc(F)c1 | 
62 |  | 3330 | 6.19 | O=C(O)C1CCCN(CCC/C=C/c2ccccc2-c2ccccc2F)C1 (stereo not given) | 
63 | > 10 |  |  | COc1ccc(-c2ccccc2/C=N/NCCN2CCCC(C(=O)O)C2)cc1 (stereo not given) | 
64 | 81 |  |  | O=Cc1ccccc1-c1ccc(-c2ccccc2)cc1 | 
65 | > 10 |  |  | O=C(O)C1CCCN(CCN/N=C/c2ccccc2-c2cccc(Cl)c2)C1 (stereo not given) | 
66 | < 5 | 1500 | 6.69 | O=C(O)C1CCCN(CCN/N=C/c2ccccc2-c2cccc(F)c2F)C1 (stereo not given) | 
67 | < 5 | 7350 | 6.12 | COc1cc(F)ccc1-c1ccccc1/C=N/NCCN1CCCC(C(=O)O)C1 (stereo not given) | 
68 | < 5 | 1730 | 6.58 | O=C(O)C1CCCN(CCN/N=C/c2cc(F)ccc2-c2ccccc2F)C1 (stereo not given) | 

Row | Activity [1] [%] | IC50 [2] [nM] | pKi [3] | Compound | also measured
69 | 91 |  |  | COc1ccc(-c2ccccc2C=O)cc1 | 
70 | < 5 | 129 | 7.45 | O=C(O)C1CCCN(CCN/N=C/c2ccccc2-c2ccc(F)cc2F)C1 (stereo not given) | 
71 |  | 2840 | 6.23 | O=C(O)C1CCCN(CCC/C=C/c2ccccc2-c2ccc(F)cc2F)C1 (stereo not given) | 
72 | 82 |  |  | O=Cc1ccccc1-c1ccc(F)cc1 | 
73 | < 5 | 998 | 6.88 | O=C(O)C1CCCN(CCN/N=C/c2ccccc2-c2c(F)cccc2F)C1 (stereo not given) | 
74 | > 10 |  |  | Cc1cccc(-c2ccccc2/C=N/NCCN2CCCC(C(=O)O)C2)c1 (stereo not given) | 
75 | 19 |  |  | COc1ccccc1-c1ccccc1/C=N/NCCN1CCCC(C(=O)O)C1 (stereo not given) | 
76 | 82 |  |  | O=Cc1ccccc1-c1ccccc1F | 
77 | 35 |  |  | O=Cc1cc(F)ccc1-c1ccccc1F | 
78 | 85 |  |  | O=Cc1ccccc1-c1ccc(Cl)cc1F | 
79 | < 5 | 1960 | 6.63 | O=C(O)C1CCCN(CCN/N=C/c2cc(F)ccc2-c2ccc(Cl)cc2)C1 (stereo not given) | 
80 | < 5 | 255 | 7.51 | O=C(O)C1CCCN(CCN/N=C/c2ccccc2-c2c(F)cc(F)cc2F)C1 (stereo not given) | 
81 | 35 |  |  | O=Cc1ccccc1-c1c(F)cc(F)cc1F | pIC50 [3]: 5.00
82 | 79 |  |  | COc1ccccc1-c1ccccc1C=O | 
83 | 91 |  |  | Cc1ccc(-c2ccccc2C=O)cc1 | 
84 | 88 |  |  | COc1cc(F)ccc1-c1ccccc1C=O | 
85 | > 10 |  |  | O=C(O)C1CCCN(CCN/N=C/c2c(F)cccc2-c2ccccc2)C1 (stereo not given) | 
86 | < 5 | 2820 | 6.77 | O=C(O)C1CCCN(CCN/N=C/c2ccccc2-c2ccc(C(F)(F)F)cc2C(F)(F)F)C1 (stereo not given) | 
